SENP8 block-1: blocks the human protease SENP8; Q96LD8; purified SENP8, Z-RLRGG-aminoluciferin cleavage, luminescence; inhibition, % at 10 µM; actives 1.2% (n = 330,000); AID 2540; in the data active means inhibition above about 50%
SENP8 block-2: blocks human SENP8 cleavage of Nedd8 substrate; Q96LD8; inhibition, % at 20 µM; recombinant SENP8, Nedd8 substrate fluorescence; actives 0.64% (n = 360,000); in the data active means inhibition mostly above about 40%, no sharp cut-off; inactive means mostly below about 27%
SENP7 block: inhibitors of human SENP7 protease; Q9BQF6; actives 1.5% (n = 330,000); recombinant SENP7, Z-RLRGG-aminoluciferin luminescence, 40 min; inhibition, % at 5 µM;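 active means inhibition above about 50% at the single test dose, limit read from the data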;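 further: plate controls were DMSO with enzyme for no effect and no enzyme buffer wells for full effect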
SENP6 inh: inhibitors of human SENP6 protease. Q9GZR1. Recombinant SENP6 catalytic domain, aminoluciferin luminescence. inhibition, % at 10 µM. actives 1.8% (n = 330,000);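 active means inhibition above about 50% at the single tested dose, limit read from the data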;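 further: plate controls were DMSO wells with enzyme for no effect and DMSO wells lacking enzyme for full effect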
Target sequence (Q9GZR1 628-1112 limits assumed): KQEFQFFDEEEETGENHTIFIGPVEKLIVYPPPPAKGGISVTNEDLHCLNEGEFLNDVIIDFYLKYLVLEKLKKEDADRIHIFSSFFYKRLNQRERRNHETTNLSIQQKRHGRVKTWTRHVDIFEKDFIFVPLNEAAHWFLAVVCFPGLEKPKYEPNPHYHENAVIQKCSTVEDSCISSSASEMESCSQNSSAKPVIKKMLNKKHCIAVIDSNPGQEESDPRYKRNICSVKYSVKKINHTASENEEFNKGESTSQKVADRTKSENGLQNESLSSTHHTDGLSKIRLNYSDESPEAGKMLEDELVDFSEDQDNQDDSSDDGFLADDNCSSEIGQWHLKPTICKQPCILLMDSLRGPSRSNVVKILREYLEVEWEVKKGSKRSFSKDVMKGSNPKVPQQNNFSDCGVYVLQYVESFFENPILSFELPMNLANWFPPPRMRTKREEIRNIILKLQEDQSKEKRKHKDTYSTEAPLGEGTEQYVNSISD
SENP1 inh: SENP1 (human) catalytic domain inhibition | Q9P0U3 | recombinant SENP1 catalytic domain, CyPet-SUMO1-YPet FRET cleavage | inhibition, % at 10 µM | actives 0.21% (n = 360,000) | AID 624204;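 active means inhibition at least 30% at 10 µM, raw YFP signal under a set limit, fluorescence ratio 0.5 to 1.5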;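 further: 0% = enzyme with DMSO and 100% = no enzyme wells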
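Assay system: hSENP1 catalytic domain, recombinant. Amount: SENP1 enzyme, 20 pM final. Schedule: 50 min reaction, RT, dark. Technique: FRET, CFP and YFP emission. Control set: no-enzyme wells low, DMSO-plus-enzyme wells high control.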
Platelet DG rel: platelet dense granule release activity | AID 1663 | human platelet-rich plasma, SFLLRN dense granule ATP release, luminescence | inhibition, %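 (compounds screened at 7.5 µM in platelet-rich plasma)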 | actives 0.22% (n = 300,000);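 active means mean replicate score, as percent of positive control, at or above 50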
SENP8 confirm: confirmation of human SENP8 protease inhibitors. actives 40% (n = 6,200). Recombinant SENP8, Z-RLRGG-aminoluciferin luminescence, 60 min. shares compounds with SENP7 block. inhibition, % at 12.5 µM;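 active means mean inhibition across replicates above about 50%, limit read from the data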
SENP6 conf: human SENP6 inhibition, confirmed. shares compounds with SENP7 block. recombinant SENP6, Z-RLRGG-aminoluciferin luminescence. inhibition, % at 12.5 µM. actives 58% (n = 6,200)
SENP7 confirm: human SENP7 inhibition, confirmed; shares compounds with SENP7 block; recombinant SENP7, Z-RLRGG-aminoluciferin luminescence, 40 min; AID 488917; actives 69% (n = 6,200); inhibition, % at 12.5 µM
Casp3 select: caspase-3 inhibition (SENP selectivity assay); shares compounds with SENP7 block; purified caspase-3, Z-DEVD-aminoluciferin luminescence, 60 min; inhibition, % at 12.5 µM; actives 60% (n = 6,200);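 active means mean inhibition above about 50%, limit read from the data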;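 further: plate controls were enzyme with DMSO for no effect and wells without caspase-3 for full effect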
Target sequence (P42574 28-227 limits assumed): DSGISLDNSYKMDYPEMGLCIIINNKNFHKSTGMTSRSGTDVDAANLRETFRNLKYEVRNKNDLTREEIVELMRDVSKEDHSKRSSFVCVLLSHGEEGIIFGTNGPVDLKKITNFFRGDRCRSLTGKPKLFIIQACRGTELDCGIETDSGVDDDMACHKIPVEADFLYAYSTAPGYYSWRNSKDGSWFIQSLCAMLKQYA
Luc interf: interferes with luciferase luminescence in SENP counter-screen. shares compounds with SENP7 block. Pre-incubated SENP8/Z-RLRGG-aminoluciferin, luciferase luminescence interference. inhibition, % at 12.5 µM. actives 39% (n = 6,200);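 active means mean inhibition above about 50% when retested at one dose, limit read from the data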;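 further: plate controls were DMSO wells with completed reaction for no effect and substrate without enzyme for full effect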
* = called active by the depositor; ? = inconclusive; / = not tested or not shown. In the library only some 2.6% were active in any assay of this set; here they are far more common.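 How the source made its calls, unless noted: active means mean inhibition above about 50% in the one-dose retest (limit read from the data); inactive means the rest.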

SMILES | SENP8 block-1 | SENP8 block-2 | SENP7 block | SENP6 inh | SENP1 inh | Platelet DG rel | SENP8 confirm | SENP6 conf | SENP7 confirm | Casp3 select | Luc interf
O=C(c1cc(-c2ccccc2Cl)on1)N1CCCC1 | 57* | 9 | 63* | 72* | 1 | -3 | 9 | 64* | 90* | 78* | 66*
COc1cccc(C(=O)C2CCCN(CC3=Cc4cc(OC)ccc4OC3)C2)c1 (centres undefined) | 5 | 5 | 2 | 9 | 1 | 2 | / | / | / | / | /
CC(C)NC(=O)c1cc(C(=O)c2cc(Cl)ccc2O)coc1=N | 2 | -56 | 4 | -6 | -5 | -18 | / | / | / | / | /
COc1cccc(NC(=O)Nc2ccc3c(c2)OCO3)c1 | 55* | -3 | 79* | 73* | 1 | 24 | 54* | 51* | 84* | 74* | 71*
Cc1ccc(C(=O)O/N=C(\N)Cc2cccs2)c(Cl)c1 | 70* | 0 | 85* | 87* | 1 | 21 | 84* | 83* | 95* | 86* | 84*
CNC(=O)C1=NCCCc2cc(OC)c(OC)cc21 | -6 | 9 | 2 | -6 | 2 | 0 | / | / | / | / | /
CC1CCN(C(=O)c2ccc(-c3ccccc3Cl)o2)CC1 | 49 | 6 | 42 | 72* | -1 | 0 | 66* | 66* | 82* | 51* | 65*
O=C(Nc1ccc(N=Nc2ccccc2)cc1)c1ccc(Cl)cc1Cl | -1 | 20 | 4 | -5 | -1 | -4 | / | / | / | / | /
COc1ccc(C(=O)COC(=O)c2ccccc2O)c(OC)c1 | 31 | -20 | 43 | 51* | -5 | / | 51* | 44 | 37 | 28 | 29
Cc1cc(=O)[nH]c(SCC(=O)c2ccccc2)c1C#N | 60* | 26 | 26 | 74* | -15 | -1 | 72* | 74* | 94* | 82* | 79*
O=C(c1ccc2c(c1)OCCCO2)c1cccs1 | 30 | 10 | 50 | 54* | 1 | 11 | 52* | 50 | 82* | 66* | 63*
CCN(CC)Cc1c(O)ccc2c(=O)c(-c3ccc4c(c3)OCCO4)coc12 | -2 | -484 | -1 | -8 | 0 | 12 | / | / | / | / | /
Cn1c(SCc2nc(-c3ccccc3)no2)nnc1-c1ccco1 | 5 | 30 | 4 | 2 | 3 | -11 | / | / | / | / | /
COc1ccc(C)cc1NC(=O)c1cc2ccccc2o1 | -8 | 6 | -4 | -5 | 3 | -1 | / | / | / | / | /
CNS(=O)(=O)c1cccc(C(=O)OCc2csc(-c3ccccc3)n2)c1 | -14 | -2 | 2 | -15 | 0 | -1 | / | / | / | / | /
COc1ccccc1NC(=O)C(C)OC(=O)CCNS(=O)(=O)c1cccc(C(F)(F)F)c1 (centres undefined) | 8 | 6 | 3 | -15 | 3 | / | / | / | / | / | /
O=C(O)c1ccc(N/N=C/c2c[nH]c3ccccc23)cc1 | 98* | -279 | 100* | 97* | 7 | 11 | 98* | 100* | 102* | 96* | 97*
Cc1ccc(-c2nc(-c3ccncc3)no2)cc1 | / | 14 | / | / | 1 | 5 | / | / | / | / | /
O=C1CC(c2ccc3c(c2)OCCO3)Oc2ccccc21 (centres undefined) | 0 | 2 | 9 | 7 | 1 | 0 | / | / | / | / | /
O=c1[nH]c(/C(Cl)=C/c2c(F)cccc2Cl)nc2cc(Cl)ccc12 | -12 | 4 | -2 | -10 | -6 | 3 | / | / | / | / | /
COc1ccc(-n2ncc3c(N4CCCCC4)ncnc32)cc1 | 93* | -351 | 98* | 96* | -5 | 12 | 95* | 98* | 103* | 96* | 95*
N/C(=N\OC(=O)c1cccc(Cl)c1)c1ccccn1 | 87* | 11 | 94* | 92* | 4 | 12 | 90* | 90* | 100* | 95* | 45
c1ccc(-c2nc(C3CCCCC3)no2)cc1 | 12 | 13 | 34 | 59* | 0 | -3 | -5 | -1 | 57* | 13 | 5
CCN1CCN(C(c2cccs2)C(C)NS(=O)(=O)c2ccc(Br)cc2)CC1 (centres undefined) | -5 | 18 | -2 | -14 | -1 | 8 | / | / | / | / | /
CC(=O)OCC1OC(OCc2cn(C[C@H]3CC[C@@H]([C@@H]4CC[C@H](Cn5cc(COC6OC(COC(C)=O)C(OC(C)=O)C(OC(C)=O)C6OC(C)=O)nn5)O4)O3)nn2)C(OC(C)=O)C(OC(C)=O)C1OC(C)=O (some centres undefined) | 2 | 1 | 5 | -3 | 0 | -4 | / | / | / | / | /
SMILES | SENP8 block-1 | SENP8 block-2 | SENP7 block | SENP6 inh | SENP1 inh | Platelet DG rel | SENP8 confirm | SENP6 conf | SENP7 confirm | Casp3 select | Luc interf
COC(=O)c1sc(NC(=O)c2ccc(C)o2)nc1C | 38 | -144 | 50 | 46 | 1 | ? | / | / | / | / | /
Cc1cc(C(=O)N/N=C2\CC(=O)c3ccccc32)c(C)n1-c1ccc(F)cc1 | 40 | 79* | 21 | 73* | 4 | 1 | 27 | 50 | 40 | 51* | 12
CCC(=O)c1cc(F)c(N2CCN(S(=O)(=O)c3ccccc3)CC2)cc1C | -8 | 6 | 52* | -1 | 1 | 5 | 8 | 12 | 10 | 4 | 0
COC(=O)c1cc(/C=C/c2ccccc2)[nH]n1 | 37 | -4 | 47 | 52* | 2 | 5 | 49 | 46 | 82* | 64* | 16
CCc1sc(C(=O)Nc2ccc(NC(C)=O)cc2)cc1C | -2 | 20 | 3 | -11 | 2 | 2 | / | / | / | / | /
Cc1ccc(OC(=O)c2ccc3nc(C)sc3c2)cc1 | 2 | / | 2 | -13 | / | 4 | / | / | / | / | /
Cn1cccc1/C=C1\CCc2ccccc2C1=O | 95* | -12 | 43 | 100* | -97 | 67* | 98* | 98* | 102* | 97* | 96*
O=C(Nc1ccccn1)c1ccc2c(=O)n3c(nc2c1)CCCCC3 | 0 | 11 | 15 | 27 | 0 | / | / | / | / | / | /
Oc1[nH]c2ccccc2c1C=Nc1ccc2c(c1)OCO2 | 76* | -5 | 1 | 86* | -85 | 0 | 67* | 88* | 99* | 83* | 27
Cc1nc(SC2CCOC2=O)c2c(C)c(C)sc2n1 (centres undefined) | -6 | 23 | 2 | -26 | 3 | 0 | / | / | / | / | /
